The values below come from ChEMBL document CHEMBL4477171, “Identification of PTP1B and α-Glucosidase Inhibitory Serrulatanes from Eremophila spp. by Combined use of Dual High-Resolution PTP1B and α-Glucosidase Inhibition Profiling and HPLC-HRMS-SPE-NMR” (J Nat Prod, 2016).

One assay has as its system Saccharomyces cerevisiae. Briefly: Inhibition of Saccharomyces cerevisiae alpha-glucosidase type-1 pre-incubated for 10 mins before pNPG substrate addition assessed as reduction in p-nitrophenol release. The method, boiled down:
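Dried residues were dissolved in 25% DMSO in 0.1 M phosphate buffer, pH 6.9, at 25 °C. α-Glucosidase was added to 0.25 U/mL final (6.25% DMSO final) and preincubated for 10 min. The reaction was started with pNPG (1.25 mM final). A405 was read every 30 s for 10 min, and inhibition was taken from the cleavage rate relative to the blank.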

Assay [1] concerns the target T1, Tyrosine-protein phosphatase non-receptor type 1 (Homo sapiens, UniProt P18031).
T1 sequence (P18031 whole entry): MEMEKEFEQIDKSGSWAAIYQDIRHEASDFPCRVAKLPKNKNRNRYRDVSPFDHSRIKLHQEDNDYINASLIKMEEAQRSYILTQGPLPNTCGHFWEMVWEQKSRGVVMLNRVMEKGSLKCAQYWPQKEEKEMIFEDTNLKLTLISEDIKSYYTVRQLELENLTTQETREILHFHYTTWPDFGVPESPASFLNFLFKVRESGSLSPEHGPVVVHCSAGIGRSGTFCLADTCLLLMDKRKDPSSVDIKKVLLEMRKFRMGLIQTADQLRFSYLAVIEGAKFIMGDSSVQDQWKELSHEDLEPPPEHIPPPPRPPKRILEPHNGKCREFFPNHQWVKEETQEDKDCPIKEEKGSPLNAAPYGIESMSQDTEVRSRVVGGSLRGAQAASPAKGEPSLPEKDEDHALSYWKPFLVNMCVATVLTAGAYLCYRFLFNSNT
Description: Inhibition of GST-tagged human PTP1B expressed in Escherichia coli using pNPP substrate assessed as reduction in p-nitrophenol release. An outline of the steps: (§1)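 Compounds were dissolved in MeOH as dilution series, dispensed in triplicate and dried. Residues were taken up in DMSO in 50 mM Tris/50 mM bis-Tris buffer with 100 mM NaCl, pH 7.0, at 25 °C. Final conditions were 10% DMSO, 1 mM EDTA, 0.5 mM pNPP and 2 mM DTT. After a 10 min preincubation, recombinant human PTP1B (0.05 μg/well) was added to start the reaction. A405 was read every 30 s for 10 min. Inhibition was calculated from the rate slope against the blank, and IC50 from dose–response curves.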

The target in assay [2] is T1, Tyrosine-protein phosphatase non-receptor type 1. Briefly: (§2) Inhibition of recombinant human PTP1B preincubated for 10 mins followed by protein addition using pNPP substrate. The method, boiled down:
as §1

The target of assay [3] is T2, Tyrosine-protein phosphatase non-receptor type 1 (Homo sapiens) (UniProt P18031).
T2 sequence (whole entry): T1 sequence (P18031 whole entry)
The description is as §2. The method, boiled down: as §1

Molecules are shown by their SMILES. pIC50: −log10 of the molar value. Calls of active or inactive are those of the source. The calls are words filed in the database; no cut-off is given here.

Consider `C/C(C=O)=C\CC[C@H](C)[C@@H]1CC[C@@H](C)c2c(O)cc(C(=O)O)cc21`, for which the inhibition result in the assay with Saccharomyces cerevisiae was “Active”.

Usually pIC50 stands for the negative decadic logarithm of the IC50, by convention in mol/L. As for `O=C1C[C@@H]2c3ccccc3O[C@H]3c4cc(O)ccc4-c4c(O)cc(O)c1c4[C@H]23` [OHIOENSIN A], the pIC50 in assay [1] is 5.12 to 5.46. In the case of `O=C1C[C@]2(O)c3ccccc3O[C@H]3c4cc(O)ccc4-c4c(O)cc(O)c1c4[C@@H]32` [OHIOENSIN F], the pIC50 in assay [1] was 5.12 to 5.46. On to `C=C1CC[C@@H]2[C@H]1[C@H]1[C@@H](C(C)CC(=O)C=C(C)C)CC[C@]12C` (stereo partly specified), for which the pIC50 in assay [1] is 5.23. Turning to `OC[C@H]1O[C@@H](O[C@@H]2c3ccccc3[C@H](O)C[C@H]2O)[C@H](O)[C@@H](O)[C@@H]1O`, the pIC50 in assay [1] was 5.26. `C[C@@H](CO)CCC[C@H](C)[C@@H]1CC[C@@H](C)c2c(O)cc(C(=O)O)cc21`: the inhibition entry with Saccharomyces cerevisiae was “Active”. The same measure, in the same setting: the result for `C/C(=C\CC[C@H](C)[C@@H]1CC[C@@H](C)c2c(O)cc(C(=O)O)cc21)CO` reads “Active”. As to `COc1cc(O)c2c3c1-c1ccc(O)cc1[C@@H]1Oc4ccccc4[C@@H](CC2=O)[C@@H]31`, the pIC50 in assay [1] was 5.12 to 5.46. Regarding `C[C@@H](CO)CCC[C@H](C)[C@@H]1CC[C@@H](C)c2c1cc(C(=O)O)c(O)c2O`, the pIC50 in assay [2] was 2.90.

`CC(C)=CCC(=O)OC[C@H](C)CCC[C@H](C)[C@@H]1CC[C@@H](C)c2c(O)cc(C(=O)O)cc21`: in assay [3], the inhibition result is “Active”. The same measure, in the same setting: next, `COc1cc(/C=C/C(=O)OC[C@H](C)CCC[C@H](C)[C@@H]2CC[C@@H](C)c3c2cc(C(=O)O)c(O)c3O)ccc1O`: “Active”.

Turning to `CC1=CCC[C@H]2[C@@H](C)[C@@](C)(CC3=C(O)C(=O)C=C(CCCS(=O)(=O)O)C3=O)CC[C@]12C`, in assay [1], the pIC50 was 5.82. Turning to `C[C@H](CCC[C@H](C)[C@@H]1CC[C@@H](C)c2c(O)cc(C(=O)O)cc21)COC(=O)CCc1ccccc1`, the inhibition entry in assay [3] was “Active”. As to `CCCC(=O)OC[C@H](C)CCC[C@H](C)[C@@H]1CC[C@@H](C)c2c1cc(C(=O)O)c(O)c2O`, the pIC50 in assay [2] was 5.12. As to `O=C1c2c(O)cc(O)c3c2[C@@H]2[C@@H](c4ccccc4O[C@H]2c2cccc(O)c2-3)[C@H]1O` [OHIOENSIN G], in assay [1], the pIC50 was 5.12 to 5.46. Regarding `COc1cc(O)c2c(c1)O[C@H](c1ccc(O)cc1)CC2=O`, in the assay with Saccharomyces cerevisiae, the inhibition entry was “Active”. For `CC(C)CC(=O)OC[C@H](C)CCC[C@H](C)[C@@H]1CC[C@@H](C)c2c1cc(C(=O)O)c(O)c2O`, the pIC50 in assay [2] is 5.46. On the same count and under the same terms, the result for `C[C@H](CCC[C@H](C)[C@@H]1CC[C@@H](C)c2c(O)cc(C(=O)O)cc21)COC(=O)/C=C/c1ccccc1` reads 5.20.

As for `C=C(CCC=C(C)C)[C@H]1CC[C@]2(C)CCCC(=C)[C@H]2C1` [LOBOPHYTUMIN C], the pIC50 in assay [1] is 5.11. With `CC(C)=CCC[C@H](C)[C@@H]1CC[C@@H](C)c2c1cc(C(=O)O)c(O)c2O`, the inhibition entry in assay [3] is “Active”.

Take `C[C@H](CCC[C@H](C)[C@@H]1CC[C@@H](C)c2c1cc(C(=O)O)c(O)c2O)COC(=O)/C=C/c1ccc(O)c(O)c1`: the inhibition result in assay [3] was “Active”.
